Assay outcomes from PubChem BioAssay.
L major viab = Leishmania major promastigote growth inhibition, primary screen; inhibition, % at 10 µM; 9% of 200,000 active; Leishmania major promastigotes, resazurin fluorescence viability; in the data active = inhibition above about 50%;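 also: promastigotes grown with compound for 44 hours at 28 °C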
bCat nuc transl = modulators of beta-catenin nuclear translocation, primary screen, imaging, HeLa cells, immunofluorescence, high-content; nuclear translocation activity, % at 5 µM; 0.3% of 190,000 active;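 active = nuclear translocation activity above 50% at 5 µM, with a well cell count of 50 or more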;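 also: per-cell ratio of nuclear to cytoplasmic median beta-catenin stain intensity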
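test system = HeLa cells, endogenous beta-catenin | dosing = single 5 µM dose plus 0.02–20 µM confirmation series | times = compound treatment 24 h, 37°C, 5% CO2 | technique = beta-catenin immunofluorescence imaging with DAPI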
MT stabilize HCS = microtubule stabilizers in HeLa cells, primary screen, imaging, high-content imaging | HeLa tubulin immunostaining HCS, 24 h; share of cells brighter than vehicle mean+2SD | % tubulin-high responders, % at 10 µM | 0.83% of 200,000 active;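 active = plate Z-score above 3 for both tubulin-high and condensed-nucleus cell shares, with cell loss under 80%, at 10 µM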;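 also: anti alpha tubulin signal scored within the nucleus-defined area of each cell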
HSV augment = enhancers of HSV replication in host cells, fold increase, host cell viability | HSV replication augmentation in cells | maximum fold increase | 0.005% of 220,000 active | AID 1956, 2009; in the data active = maximum fold increase above about 1.5; tested in PC3 cells
Dynein cargo inh = inhibitors of GR-EGFP nuclear translocation, primary screen, dynein cargo transport inhibitor project, imaging, high-content, 3617.4 mouse cells; 0.47% of 220,000 active; z-score, hits read low; test concentration mostly 20 µM; stimulated with dexamethasone, 1 µM; stronger effect = lower value;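 active = plate z-score of nuclear minus cytoplasmic receptor signal below a set negative limit, without overly bright fluorescence or cell loss, cut at about -3.5 in these data, passing the limit was not always enough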;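 also: z-score of nuclear minus cytoplasmic ring GR-EGFP intensity difference per well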
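Buffer or medium: tet-free, stripped-serum medium; Also added: dexamethasone, 1.0 µM final; Technique: high-content fluorescence imaging after fixation; Times: 48 h induction, 1 h compound, 30 min dex at 37 °C; Read-out: per-cell GR-EGFP intensity, nucleus versus surrounding cytoplasmic ring, well-averaged.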
Large screens that a line does not name were inactive. Hits are enriched below; roughly 8.9% of the tested compounds scored in any of these assays.

COc1ccc2[nH]c(C)c(CCNC(=S)Nc3ccc(C)cc3)c2c1	L major viab 92
CN1CCN(c2ccc(Cl)cc2NC(=O)c2cccc(S(=O)(=O)N(C)C)c2)CC1	L major viab 98.7 (no result: bCat nuc transl)
CCCN(CCC)CC(O)CN(c1ccccc1)S(=O)(=O)c1ccc(C)cc1 (stereo not given)	L major viab 97 (no result: bCat nuc transl)
CC(C)(C)n1nnnc1CN1CCN(C2CCCC2)CC1	none
COc1ccc(/C=C/C(=O)Nc2cc(S(=O)(=O)N3CCOCC3)ccc2N2CCCC2)cc1OC	none
CC(C)n1cc(CN2CCCC(CO)(Cc3cccc(Cl)c3)C2)cn1 (stereo not given)	L major viab 87
CC(=O)C1=NN(c2ccccc2)C(c2ccc3c(c2)OCO3)N1c1ccccc1 (stereo not given)	none
O=C(Nc1ccon1)c1csc2c1CCCC2	L major viab 78
O=S(=O)(Nc1nc2ccccc2nc1-[n+]1ccccc1)c1ccc(Cl)cc1	L major viab 56
COc1cc(C(=O)ON=C2C=C(C)C(=O)C(C)=C2)cc(OC)c1OC	L major viab 89
O=C(CSc1ncnc2c1cnn2-c1ccc(Cl)cc1)NCc1ccc2c(c1)OCO2	L major viab 52.1
Cc1ccc(CN2CCCC(CO)(Cc3ccccc3C)C2)s1 (stereo not given)	L major viab 66
CCNc1ccc2noc3c2c1C(=O)c1ccccc1-3	none (no result: HSV augment)
O=c1cc(NS(=O)(=O)c2ccccc2)nc(SCc2c(Cl)cccc2Cl)[nH]1	L major viab 69.3
CCOC(=O)C1CCN(C(c2cc3c(C)ccc(C)c3[nH]c2=O)c2nnnn2C2CCCCC2)CC1 (stereo not given)	L major viab 99
O=C1NNC(c2ccccc2)=N/C1=C\c1ccco1	none (no result: L major viab, MT stabilize HCS)
CC(C)C(NC(=O)c1ccc(F)cc1)C(=O)OCC(=O)N1CC(=O)Nc2ccccc21 (stereo not given)	L major viab 68 (no result: bCat nuc transl)
COc1ccc(/C=C/CN2CCN(Cc3cccc(OC)c3)C(CCO)C2)cc1 (stereo not given)	L major viab 93
COc1cc(NC(=O)C2CCCO2)c(OC)cc1Cl (stereo not given)	none
CCc1ccccc1Nc1nc(N)nc(CSc2nnc3ccccn23)n1	none
COc1ccc(OC)c(C(=O)C2COC(=O)C2)c1 (stereo not given)	L major viab 56
N#CC(C#N)=C1C=CC=CN1/C(=C\c1ccccc1Cl)C(=O)c1ccccc1	Dynein cargo inh -4.1
Cc1ccsc1/C=N\NC(=O)c1n[nH]c2c1CCC2	MT stabilize HCS 25
Clc1nc(NCc2ccco2)nc(N2CCCCC2)n1	none
COCCn1nnnc1C(c1cccc(C#N)c1)N1CCCCCC1 (stereo not given)	none
O=C(CSc1nnc2c(Cl)cc(Cl)cn12)NC1CCS(=O)(=O)C1 (stereo not given)	none (no result: bCat nuc transl)
O=C(Nc1cc(S(=O)(=O)N2CCOCC2)ccc1N1CCOCC1)c1cnccn1	none (no result: HSV augment)
CC(C)c1cccc(OCCCCN(C)C)c1	L major viab 86
CN(Cc1ccccc1)C(=O)C1CCN(Cc2ccc(F)cc2)CC1	L major viab 89
C=CCOC(=O)CCC(=O)Nc1cc(OC)nc(OC)n1	none
Cc1oc2ccc(OCc3ccc(F)cc3Cl)cc2c1C(=O)O	none (no result: L major viab, MT stabilize HCS)
O=C(COc1ccc(Br)cc1)N1CCOCC1	none
COc1ccc(C2=NN(C(=O)c3ccc(Cl)c([N+](=O)[O-])c3)C(c3ccccc3)C2)cc1 (stereo not given)	none
COP(=O)(OC)c1nc(-c2ccccc2)oc1N1CCOCC1	L major viab 51
Cc1onc(-c2ccccc2)c1C(=O)NC(=S)NNC(=O)c1ccncc1	none
CC(=O)Nc1cccc(C(=O)/C=C/c2ccc(C)cc2)c1	L major viab 100
CCCCc1n[nH]c2c1/C(=N/OCC)CC(C)(C)C2	none (no result: L major viab, MT stabilize HCS)
COc1ccc2nc(C)cc(SCC(=O)N/N=C/c3c(OC)ccc4ccccc34)c2c1	L major viab 71
CCOc1ccc(-c2cc(C(=O)N3CCN(C)CC3)c3ccccc3n2)cc1	none (no result: bCat nuc transl)
